This is an account of results in ChEMBL document CHEMBL3351540, “Novel antiproliferative chimeric compounds with marked histone deacetylase inhibitory activity” (ACS Med Chem Lett, 2014).

Experiment [1] relates to K562. The experiment can be described thus: Induction of apoptosis in human K562 cells using annexin-V/PI staining by flow cytometry. It counts as functional, cell-based. The procedure, abridged:
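K562 cells treated for 48 h; apoptosis scored by annexin V test. AC50 is the concentration inducing apoptosis in 50% of cells. Triplicate points, SD error bars.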

For the next experiment, the target named is Histone deacetylase 1 (Homo sapiens, UniProt Q13547). Kind of experiment: Inhibition of human recombinant HDAC1 using modified Boc-Lys(Ac)-AMC MAL as substrate after 1 hr by fluorescent activity assay.
Histone deacetylase 1, sequence (Q13547 whole entry): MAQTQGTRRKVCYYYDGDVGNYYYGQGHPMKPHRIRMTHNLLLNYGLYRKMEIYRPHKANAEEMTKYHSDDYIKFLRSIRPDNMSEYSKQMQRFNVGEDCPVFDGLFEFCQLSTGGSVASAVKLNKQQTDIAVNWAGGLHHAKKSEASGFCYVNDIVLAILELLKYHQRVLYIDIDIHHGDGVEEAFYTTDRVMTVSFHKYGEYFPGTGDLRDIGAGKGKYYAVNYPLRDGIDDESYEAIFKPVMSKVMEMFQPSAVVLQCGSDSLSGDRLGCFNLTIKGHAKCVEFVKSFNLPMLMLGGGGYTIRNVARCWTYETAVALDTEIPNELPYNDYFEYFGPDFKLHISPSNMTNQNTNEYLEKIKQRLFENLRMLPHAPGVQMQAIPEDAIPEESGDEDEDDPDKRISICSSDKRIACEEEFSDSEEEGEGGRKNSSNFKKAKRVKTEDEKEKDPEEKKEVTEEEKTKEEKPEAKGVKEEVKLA
Experiment [2] relates to K562. Kind of experiment: Antiproliferative activity against human K562 cells assessed as growth inhibition after 48 hrs by trypan blue dye exclusion method. It counts as functional, cell-based. As to conditions: K562, 48 h.
A further experiment concerns the target Histone deacetylase 4 (Homo sapiens, UniProt P56524). The experiment can be described thus: Inhibition of human recombinant HDAC4 using (S)-[5-Acetylamino-1-(2-oxo-4-trifluorometyl-2Hchromen-7-ylcarbamoyl)pentl]carbami acid tert-Butyl Ester as substrate after 1 hr by fluorescent activity assay.
Experiment [3] is described as follows: Cell cycle arrest in human U937 cells assessed as block at G1 phase at 5 uM after 24 to 96 hrs using propidium iodide staining by FACScan flow cytometry. It counts as functional, cell-based. As to conditions: U-937. For orientation: In flow cytometry, cells or beads pass a laser one at a time.
Experiment [4] has as its system MCF7. The experiment can be described thus: Cell cycle arrest in human MCF7 cells assessed as block at G2 phase at 5 uM after 24 to 96 hrs using propidium iodide staining by FACScan flow cytometry.
Experiment [5] can be described thus: Cell cycle arrest in human U937 cells assessed as block at G1 phase at 5 uM after 24 to 96 hrs using propidium iodide staining by FACScan flow cytometry. As to conditions: U-937.
The target of experiment [6] is T1, Protein deacetylase HDAC6 (Homo sapiens, UniProt Q9UBN7).
T1 sequence (Q9UBN7 whole entry): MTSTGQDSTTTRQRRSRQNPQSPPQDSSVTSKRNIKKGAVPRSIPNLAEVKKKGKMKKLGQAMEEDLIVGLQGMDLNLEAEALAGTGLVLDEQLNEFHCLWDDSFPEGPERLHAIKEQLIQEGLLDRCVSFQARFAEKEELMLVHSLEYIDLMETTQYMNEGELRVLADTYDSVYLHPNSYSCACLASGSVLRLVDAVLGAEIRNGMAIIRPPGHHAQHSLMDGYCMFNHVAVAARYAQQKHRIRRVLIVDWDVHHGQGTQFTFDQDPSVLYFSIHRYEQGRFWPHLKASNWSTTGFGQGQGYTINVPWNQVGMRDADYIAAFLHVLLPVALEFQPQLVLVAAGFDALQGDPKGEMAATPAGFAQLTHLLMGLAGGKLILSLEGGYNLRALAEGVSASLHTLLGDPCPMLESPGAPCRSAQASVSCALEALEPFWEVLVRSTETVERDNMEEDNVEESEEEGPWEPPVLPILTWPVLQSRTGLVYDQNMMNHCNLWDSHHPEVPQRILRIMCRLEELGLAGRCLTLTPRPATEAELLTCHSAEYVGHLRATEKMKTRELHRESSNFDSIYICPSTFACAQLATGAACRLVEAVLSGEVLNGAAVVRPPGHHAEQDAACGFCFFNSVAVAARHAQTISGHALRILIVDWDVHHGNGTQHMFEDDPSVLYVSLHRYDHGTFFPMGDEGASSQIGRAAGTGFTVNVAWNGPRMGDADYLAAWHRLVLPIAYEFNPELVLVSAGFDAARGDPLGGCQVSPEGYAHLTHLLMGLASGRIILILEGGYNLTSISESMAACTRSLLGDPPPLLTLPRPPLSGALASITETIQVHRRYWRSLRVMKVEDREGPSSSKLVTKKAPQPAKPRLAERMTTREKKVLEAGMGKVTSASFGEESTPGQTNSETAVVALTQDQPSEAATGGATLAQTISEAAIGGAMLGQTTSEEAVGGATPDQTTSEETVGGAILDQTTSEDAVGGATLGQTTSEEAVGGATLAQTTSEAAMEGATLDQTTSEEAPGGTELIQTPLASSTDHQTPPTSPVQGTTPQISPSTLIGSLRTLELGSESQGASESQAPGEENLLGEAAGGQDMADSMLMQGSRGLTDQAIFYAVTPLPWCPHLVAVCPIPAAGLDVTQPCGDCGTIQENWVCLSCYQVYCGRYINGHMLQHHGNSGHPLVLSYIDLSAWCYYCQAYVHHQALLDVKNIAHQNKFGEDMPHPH
Kind of experiment: Inhibition of human recombinant HDAC6 using Z-MAL as substrate after 1 hr by fluorescent activity assay.

In experiment [7] the test system is U-937. The experiment can be described thus: Induction of apoptosis in human U937 cells using annexin-V/PI staining after 48 hrs by flow cytometry relative to SAHA. It counts as functional. An outline of the steps:
(§1)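 U937 cells treated with 5 μM compound for 48 h, with SAHA at 5 μM as positive control. Apoptosis and necrosis measured by annexin V/PI double staining and flow cytometry. Triplicate points, SD error bars.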

In experiment [8] the test system is MCF7. The experiment can be described thus: Antiproliferative activity against human MCF7 cells assessed as reduction in doubling time at 5 uM after 10 to 18 hrs by real-time mode analysis. The format is functional, cell-based. The procedure, abridged:
(§2)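 Real-time proliferation of MCF-7 cells treated with 5 μM compound, recorded as cell index versus time over 36 h. Doubling time was calculated over the 10−18 h interval.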

For experiment [9], the system named is MCF7. The experiment can be described thus: Antimigratory activity against human MCF7 cells assessed as reduction in slope values at 5 uM up to 24 hrs by real-time mode analysis. The format is functional. On the set-up: scale not given: the % may be the effect or the level left. The procedure, abridged: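 MCF-7 cells exposed to 5 μM compound and tracked in real time as cell index versus time over 27 h. Migration was expressed as the slope of the cell index within 24 h.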

The test system of experiment [10] is MCF7. The experiment can be described thus: Antiproliferative activity against human MCF7 cells at 5 uM after 10 hrs by real-time mode analysis. The format is functional, cell-based. The procedure, abridged: as §2
The subject of experiment [11] is K562. Kind of experiment: Ratio of SAHA AC50 to compound AC50 for human K562 cells using annexin-V/PI staining by flow cytometry. It counts as functional.
Experiment [12] concerns MCF7. The experiment can be described thus: Cell cycle arrest in human MCF7 cells assessed as block at G2-M phase at 5 uM after 24 to 96 hrs using propidium iodide staining by FACScan flow cytometry. It counts as functional, cell-based.
Experiment [13] has as its system K562. The experiment can be described thus: Cell cycle arrest in human K562 cells assessed as block at G2-M phase at 40 uM after 24 hrs using propidium iodide staining by FACScan flow cytometry. It counts as functional, cell-based.
The test system of experiment [14] is K562. Kind of experiment: Cell cycle arrest in human K562 cells assessed as block at G1 phase at 40 uM after 24 hrs using propidium iodide staining by FACScan flow cytometry. It counts as functional, cell-based.
Experiment [15] concerns U-937. The experiment can be described thus: Induction of apoptosis in human U937 cells using annexin-V/PI staining after 48 hrs by flow cytometry. It counts as functional, cell-based. An outline of the steps:
as §1

The structures appear in SMILES notation. Activity calls are given as the source filed them. No cut-off for these calls is given here.

Broadly, the AC50 is the concentration giving half of the maximal activity seen. The term IC50 denotes the concentration that inhibits the measured activity by half.

Histone deacetylase 4, sequence (P56524 whole entry): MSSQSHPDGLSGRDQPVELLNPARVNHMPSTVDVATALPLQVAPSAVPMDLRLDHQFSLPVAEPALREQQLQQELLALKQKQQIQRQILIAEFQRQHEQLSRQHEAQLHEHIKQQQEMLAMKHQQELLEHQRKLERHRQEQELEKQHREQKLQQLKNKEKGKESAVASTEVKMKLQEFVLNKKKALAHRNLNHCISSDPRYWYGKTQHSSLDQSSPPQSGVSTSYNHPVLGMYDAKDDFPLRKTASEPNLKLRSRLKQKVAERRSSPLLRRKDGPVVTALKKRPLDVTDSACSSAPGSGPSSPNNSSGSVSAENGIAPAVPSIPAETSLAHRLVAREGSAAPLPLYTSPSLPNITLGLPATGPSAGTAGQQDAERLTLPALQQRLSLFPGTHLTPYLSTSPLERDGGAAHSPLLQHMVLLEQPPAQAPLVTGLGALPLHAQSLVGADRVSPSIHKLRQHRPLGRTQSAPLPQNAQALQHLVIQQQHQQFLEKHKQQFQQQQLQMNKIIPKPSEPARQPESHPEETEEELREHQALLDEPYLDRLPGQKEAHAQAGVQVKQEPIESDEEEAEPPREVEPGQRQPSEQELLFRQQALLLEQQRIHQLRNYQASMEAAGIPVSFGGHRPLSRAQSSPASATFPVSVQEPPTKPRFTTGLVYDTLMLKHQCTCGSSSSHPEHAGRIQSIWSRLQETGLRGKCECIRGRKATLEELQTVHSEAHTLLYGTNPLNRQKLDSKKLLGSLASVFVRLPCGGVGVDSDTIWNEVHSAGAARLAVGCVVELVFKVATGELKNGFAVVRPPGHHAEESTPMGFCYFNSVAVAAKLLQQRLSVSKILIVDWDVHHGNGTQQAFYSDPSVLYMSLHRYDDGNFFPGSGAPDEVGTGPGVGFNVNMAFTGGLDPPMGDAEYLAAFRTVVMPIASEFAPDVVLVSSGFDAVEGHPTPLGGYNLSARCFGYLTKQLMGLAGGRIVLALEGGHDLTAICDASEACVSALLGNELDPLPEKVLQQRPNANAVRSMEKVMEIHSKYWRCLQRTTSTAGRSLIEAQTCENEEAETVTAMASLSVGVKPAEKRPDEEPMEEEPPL

In the experiment on K562 [1], `O=C(CCCCCCNC(=O)c1ccc(-c2ccc(-c3cc(O)cc(O)c3)cc2)cc1)NO` returned an AC50 of 16 µM. For the same compound, the results for the IC50 on Histone deacetylase 1 and with K562 [2] were 15.7 µM and 2.5 µM, respectively.

In the experiment with K562 [1], `O=C(NO)c1ccc(-c2ccc(-c3cc(O)cc(O)c3)cc2)cc1` registered an AC50 of over 50 µM. Moreover, the IC50 turned out to be 8.9 µM on Histone deacetylase 1 and 20 µM with K562 [2].

`O=C(CCCCCNC(=O)c1ccc(-c2ccc(-c3cc(O)cc(O)c3)cc2)cc1)NO`: the activity in the experiment on K562 [1] was half-maximal at 38 µM (AC50). Further, the IC50 came to 0.9 µM at Histone deacetylase 1 and 6 µM with K562 [2].

Consider `COc1cc(/C=C/c2ccc(OC)c(NC(=O)CCCCCCC(=O)NO)c2)cc(OC)c1`, for which the IC50 at Histone deacetylase 4 stood at 9.8 µM; on Histone deacetylase 1 it was 0.8 µM; in [6] it was 1.3 µM; with K562 [2], 0.7 µM. Besides, the AC50 in the experiment on K562 [1] came to 5 µM. For the same compound, the outcome (in experiment [3]; in the experiment on MCF7 [4]; in [5]; in the experiment on MCF7 [8]; with MCF7 [10]; with MCF7 [12]) was Active. Also, the “fold change (FC)” value with U-937 [7] is listed as 2. Also, the Activity in the experiment with MCF7 [9] is 25%. The Ratio in the experiment on K562 [11] was 2.

`COc1cc(/C=C\c2ccc(OC)c(NC(=O)CCCCCCC(=O)NO)c2)cc(OC)c1`: the IC50 on Histone deacetylase 4 came to 7.6 µM; on Histone deacetylase 1, 2.1 µM; in experiment [6], 1.6 µM; with K562 [2], 7.5 µM. Besides, in the experiment on K562 [1], the AC50 stood at 40 µM. Besides, the outcome with K562 [13] and in the experiment on K562 [14] was Active.

In turn, `COc1cc(/C=C/c2ccc(OC)c(N)c2)cc(OC)c1` had an AC50 in the experiment on K562 [1] of 20 µM. Also, the outcome in the experiment on K562 [13] and in the experiment on K562 [14] was Active. Further, in the experiment with K562 [2], the IC50 was determined as 2.5 µM.

`O=C(CCCCCCC(=O)Nc1ccccc1)NO` [VORINOSTAT]: in the experiment on K562 [1], the activity was half-maximal at 10 µM (AC50). Further, the outcome (in the experiment with U-937 [15]; in experiment [3]; in the experiment with MCF7 [4]; in [5]; in the experiment with K562 [13]; with MCF7 [8]) was Active. The result in the experiment on K562 [14] and in the experiment on MCF7 [12] was Active.

The compound `Oc1ccc(-c2ccc(-c3cc(O)cc(O)c3)cc2)cc1` had an AC50 with K562 [1] of over 50 µM.

Consider `COc1cc(/C=C\c2ccc(OC)c(N)c2)cc(OC)c1`, for which the concentration at half-maximal activity (AC50) in the experiment on K562 [1] came out at 0.25 µM. Besides, the IC50 in the experiment with K562 [2] amounted to 0.025 µM.
